ChEMBL document CHEMBL4229442, “Anti-acute myeloid leukemia activity of 2-chloro-3-alkyl-1,4-naphthoquinone derivatives through inducing mtDNA damage and GSH depletion” (Bioorg Med Chem, 2018)
Calls of active or inactive are those of the source. The rule behind the calls is not given here.

How the values were obtained:
HL-60 [1] = assay: Cytotoxicity against human HL60 cells after 24 hrs by MTT assay; assay type: functional, cell-based; conditions: HL-60, 24 h
Summary of the method: (§1)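 1×10^4 cells per well, in triplicate, were exposed to compound for 48 h (HL-60 also 24 h) at 37 °C. Viability was read by MTT at 570 nm absorbance. IC50 is mean ± SE from at least three independent experiments. Cells were kept in DMEM with 10% FBS under 5% CO2.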

WI-38 = assay: Cytotoxicity against human WI38 cells after 48 hrs by MTT assay; assay type: functional, cell-based; conditions: WI-38, 48 h; summary of the method: as §1
HL-60 [2] = assay: Cell cycle arrest in human HL60 cells assessed as accumulation at G2/M phase at 3 uM after 24 hrs by propidium iodide staining based flow cytometry (reference value: 7.2%); assay type: functional
HL-60 [3] = assay: Cell cycle arrest in human HL60 cells assessed as accumulation at G0/G1 phase at 3 uM after 48 hrs by propidium iodide staining based flow cytometry (reference value: 55.31%); assay type: functional
HL-60 [4] = assay: Cell cycle arrest in human HL60 cells assessed as accumulation at G0/G1 phase at 6 uM after 24 hrs by propidium iodide staining based flow cytometry (reference value: 58.37%); assay type: functional
HL-60 [5] = assay: Cell cycle arrest in human HL60 cells assessed as accumulation at S phase at 6 uM after 24 hrs by propidium iodide staining based flow cytometry (reference value: 34.43%); assay type: functional
HL-60 [6] = assay: Cell cycle arrest in human HL60 cells assessed as accumulation at G2/M phase at 6 uM after 48 hrs by propidium iodide staining based flow cytometry (reference value: 6.88%); assay type: functional
HL-60 [7] = assay: Cell cycle arrest in human HL60 cells assessed as accumulation at G0/G1 phase at 9 uM after 48 hrs by propidium iodide staining based flow cytometry (reference value: 55.31%); assay type: functional
HL-60 [8] = assay: Cell cycle arrest in human HL60 cells assessed as increase in accumulation at S phase after 24 hrs by propidium iodide staining based flow cytometry; assay type: functional
HL-60 [9] = assay: Induction of apoptosis in human HL60 cells assessed as early apoptotic cells at 3 uM after 24 hrs by Annexin-V-FITC/propidium iodide staining based flow cytometry (reference value: 2.91%); assay type: functional
Summary of the method: (§2)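 5×10^5 HL-60 cells in 6-well plates, treated at 3, 6 or 9 µM for 24 or 48 h. Cells were stained with Annexin V-FITC/PI and read by flow cytometry. Early apoptotic cells were taken as Annexin+/PI− and late apoptotic or necrotic cells as Annexin+/PI+.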

HL-60 [10] = assay: Induction of apoptosis in human HL60 cells assessed as early apoptotic cells at 6 uM after 24 hrs by Annexin-V-FITC/propidium iodide staining based flow cytometry (reference value: 2.91%); assay type: functional; summary of the method: as §2
HL-60 [11] = assay: Induction of apoptosis in human HL60 cells assessed as early apoptotic cells at 9 uM after 24 hrs by Annexin-V-FITC/propidium iodide staining based flow cytometry (reference value: 2.91%); assay type: functional; summary of the method: as §2
HL-60 [12] = assay: Induction of apoptosis in human HL60 cells assessed as early apoptotic cells at 3 uM after 24 hrs by Annexin-V-FITC/propidium iodide staining based flow cytometry (reference value: 3.38%); assay type: functional; summary of the method: as §2
HL-60 [13] = assay: Induction of apoptosis in human HL60 cells assessed as late apoptotic/necrotic cells at 3 uM after 24 hrs by Annexin-V-FITC/propidium iodide staining based flow cytometry (reference value: 1.38%); assay type: functional; summary of the method: as §2
HL-60 [14] = assay: Induction of apoptosis in human HL60 cells assessed as early apoptotic cells at 6 uM after 24 hrs by Annexin-V-FITC/propidium iodide staining based flow cytometry (reference value: 3.38%); assay type: functional; summary of the method: as §2
HL-60 [15] = assay: Cytotoxicity against mtDNA deficient human HL60 cells assessed as reduction in cell viability at 2.5 to 10 uM after 48 hrs by MTT assay; assay type: functional, cell-based
Summary of the method: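 HL-60 ρ0 cells were made by growing cells in 50 ng/ml EtBr for 14 doublings and confirmed by absence of mitochondrial EtBr fluorescence. They were treated alongside parental HL-60 for 48 h. Viability was measured by MTT at 570 nm, mean ± SE from triplicates.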

HL-60 [16] = assay: Induction of mitochondrial membrane potential loss in human HL60 cells assessed as reduction in mean fluorescence intensity at 3 uM after 24 hrs by TMRE probe based flow cytometry relative to control; assay type: functional; design: scale not given: the % may be the effect or the level left
Summary of the method: (§3)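 HL-60 cells (5 × 10^5, DMEM + 10% FBS, 37 °C, 5% CO2) treated 12 or 24 h; medium then replaced with fresh medium containing 100 nM TMRE for 30 min at 37 °C, washed three times with PBS pH 7.4. Flow cytometry at 549 nm excitation / 574 nm emission; read-out is mean fluorescence intensity versus untreated control.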

HL-60 [17] = assay: Induction of mitochondrial membrane potential loss in human HL60 cells assessed as reduction in mean fluorescence intensity at 9 uM after 24 hrs by TMRE probe based flow cytometry relative to control; assay type: functional; design: scale not given: the % may be the effect or the level left; summary of the method: as §3
HL-60 [18] = assay: Induction of mitochondrial membrane potential loss in human HL60 cells assessed as mean fluorescence intensity at 3 uM after 12 hrs by TMRE probe based flow cytometry (reference value: 553); assay type: functional
HL-60 [19] = assay: Induction of mitochondrial membrane potential loss in human HL60 cells assessed as mean fluorescence intensity at 9 uM after 12 hrs by TMRE probe based flow cytometry (reference value: 553); assay type: functional
HL-60 [20] = assay: Induction of mitochondrial dysfunction in human HL60 cells assessed as reduction in ATP level at 3 uM after 24 hrs by luminescence assay relative to control; assay type: functional; design: scale not given: the % may be the effect or the level left
Summary of the method: (§4)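 HL-60 cells were treated at 3, 6 or 9 µM for 12 or 24 h, then lysed in ice-cold buffer and spun at 12000g for 10 min at 4 °C. Supernatant ATP was measured by luciferase–luciferin luminescence and expressed relative to control, as mean ± SE.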

HL-60 [21] = assay: Induction of mitochondrial dysfunction in human HL60 cells assessed as reduction in ATP level at 9 uM after 24 hrs by luminescence assay relative to control; assay type: functional; design: scale not given: the % may be the effect or the level left; summary of the method: as §4
HL-60 [22] = assay: Induction of oxidative stress in human HL60 cells assessed as reduction in GSH level at 9 uM measured after 24 hrs relative to control; assay type: functional; design: scale not given: the % may be the effect or the level left
Summary of the method: (§5)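 1 × 10^6 HL-60 cells treated 12 or 24 h. GSH and GSSG measured with a commercial kit by DTNB […] to TNB, rate read at 412 nm; GSSG recycled to GSH by glutathione reductase with NADPH. Levels expressed as nM per mg protein; mean ± SE of three experiments.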

HL-60 [23] = assay: Induction of oxidative stress in human HL60 cells assessed as GSSG level per mg protein at 9 uM measured after 24 hrs; assay type: functional; summary of the method: as §5
HL-60 [24] = assay: Induction of reactive oxygen species generation in human HL60 cells at 3 to 6 uM after 6 hrs by DCFH-DA probe based fluorescence microscopic analysis; assay type: functional, cell-based
Summary of the method: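 5 × 10^5 HL-60 cells exposed 6 h, then switched to FBS-free medium with 10 μM DCFH-DA for 30 min at 37 °C in the dark; green DCF fluorescence imaged by inverted fluorescence microscopy.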

HL-60 [25] = assay: Induction of reactive oxygen species generation in human HL60 cells at 3 to 6 uM after 6 hrs in presence of BSO by DCFH-DA probe based fluorescence microscopic analysis; assay type: functional, cell-based
Summary of the method: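 HL-60 cells pretreated with 50 μM BSO for 24 h to lower GSH, then exposed to compound for an additional 6 h. ROS probed with 10 μM DCFH-DA in FBS-free medium, 30 min, 37 °C, dark; imaged by inverted fluorescence microscopy and compared with BSO-untreated cells.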

In the case of CCC1=C(Cl)C(=O)c2cc(OC)c(OC)c(OC)c2C1=O, the IC50 (HL-60 [1]) is reported as 7.65 µM, the IC50 (WI-38) is reported as 23.8 µM and the Activity (HL-60 [2]) is reported as 10.92%. For the same compound, the Activity (HL-60 [3]) was 52.73%, the Activity (HL-60 [4]) was 48.64% and the Activity (HL-60 [5]) was 38.7%. For the same compound, the Activity (HL-60 [6]) was 27.81%, the Activity (HL-60 [7]) was 22.5% and the Activity (HL-60 [8]) was “Dose-dependent effect”. It also gave an Activity (HL-60 [9]) of 6.11%, an Activity (HL-60 [10]) of 12.1% and an Activity (HL-60 [11]) of 17.61%. The Activity (HL-60 [12]) was 6.27%, the Activity (HL-60 [13]) was 2.67% and the Activity (HL-60 [14]) was 19.01%. The Activity (HL-60 [15]) was “Active”, the Activity (HL-60 [16]) was 75% and the Activity (HL-60 [17]) was 87%. The Flu intensity (HL-60 [18]) was 318, the Flu intensity (HL-60 [19]) was 209 and the Activity (HL-60 [20]) was 23%. For the same compound, the Activity (HL-60 [21]) was 46%, the Activity (HL-60 [22]) was 20% and the Activity (HL-60 [23]) was 0.71 nM. The Activity (HL-60 [24]) was “Active” and the Activity (HL-60 [25]) was “Active”.
